Source: ChEMBL document CHEMBL1147738, “Potent and selective mitogen-activated protein kinase kinase (MEK) 1,2 inhibitors. 1. 4-(4-bromo-2-fluorophenylamino)-1- methylpyridin-2(1H)-ones” (J Med Chem, 2006)
In brackets after ≈: the same amount, converted by molar mass.

Legend:
Malme-3M [1] = assay: Inhibition of basal ERK phosphorylation in Malme-3M cells; assay type: functional, Homo sapiens
Malme-3M [2] = assay: Inhibition of cellular viability of Malme-3M cells; assay type: functional, Homo sapiens
[3] = Clearance in presence of human hepatocytes; assay type: ADME, cell-based, Liver, Hepatocyte
Outline: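 Human hepatocytes (fresh or cryopreserved) diluted to 2 x 10⁶ viable cells/mL in supplemented Krebs-Henseleit buffer pH 7.3, mixed 1:1 with 2 µM compound working solution. Incubated at 37 °C, 5% CO₂, duplicates, one plate per timepoint. Quenched with labetalol internal standard and centrifuged; compound remaining measured by LC-MS/MS (ESI+, MRM).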

[4] = Aqueous solubility at pH 6.5; assay type: physicochemical
Outline: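 Thermodynamic shake-flask method: crystalline solid (0.5 mg, crystallinity confirmed by polarizing microscopy) in 0.5 mL 10 mM potassium phosphate, pH 6.5, swirled 24 h at room temperature. Filtered aliquots were quantified by HPLC-PDA against a calibration curve.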

[5] = Clearance in rat; assay type: ADME, organism-based; details: Sprague-Dawley, in vivo
Outline: (§1)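 Male Sprague Dawley rats (6-10 weeks) received IV 1 mg/kg (10% DMSO/90% saline) and PO 10 mg/kg (1% CMC/0.5% Tween 80). Serial tail-vein plasma was taken up to 24 h (IV) or 72 h (PO) and analysed by LC/MS/MS (9 ng/mL to 20 µg/mL). Parameters were calculated non-compartmentally.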

[6] = Volume of distribution in rat; assay type: ADME, organism-based; details: Sprague-Dawley, in vivo, read-out: Vdss; outline: as §1
Rattus norvegicus [7] = assay: AUC in rat at 1 mg/kg, iv; assay type: ADME, organism-based, Sprague-Dawley, Plasma; set-up: dose 1 mg/kg, route intravenous; details: in vivo
Outline: (§2)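 Male Sprague Dawley rats (6-10 weeks), fed ad lib, dosed IV at 1 mg/kg (1 mg/mL in 10% DMSO/90% normal saline, 1 mL/kg). Tail-vein EDTA blood sampled 1, 5, 15, 30 min and 1, 2, 4, 8, 12, 24 h. Plasma analysed by LC/MS/MS after methanol protein precipitation, range 9 ng/mL to 20 µg/mL. Parameters derived by non-compartmental analysis.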

Rattus norvegicus [8] = assay: AUC in rat at 10 mg/kg, po; assay type: ADME, organism-based, Sprague-Dawley, Plasma; set-up: dose 10 mg/kg, route oral; details: in vivo
Outline: (§3)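 Male Sprague Dawley rats (6-10 weeks) were given 10 mg/kg by oral gavage (2 mg/mL in 1% CMC/0.5% Tween 80, 5 mL/kg). Tail-vein EDTA blood was drawn at 15 and 30 min and 1, 2, 4, 8, 12, 24, 48, 72 h. Plasma was quantified by LC/MS/MS after methanol precipitation. Parameters came from non-compartmental analysis.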

[9] = Half life in rat at 1 mg/kg, iv; assay type: ADME, organism-based; set-up: dose 1 mg/kg, route intravenous; details: Sprague-Dawley, in vivo; outline: as §2
[10] = Half life in rat at 10 mg/kg, po; assay type: ADME, organism-based; set-up: dose 10 mg/kg, route oral; details: Sprague-Dawley, in vivo; outline: as §3
[11] = Oral bioavailability in rat; assay type: ADME, organism-based; details: Sprague-Dawley, in vivo; outline: as §1
HT-29 [12] = assay: Inhibition of ERK phosphorylation in HT29 tumor bearing NCr-nu/nu mice after 4 hrs at 10 mg/kg, po; assay type: functional; details: Mus musculus, HT-29, 4 h
HT-29 [13] = assay: Inhibition of ERK phosphorylation in HT29 tumor bearing Ncr-nu/nu mice after 12 hrs at 10 mg/kg, po; assay type: functional; details: Mus musculus, HT-29, 12 h

SMILES	Activity (Malme-3M [1])	Activity (Malme-3M [2])	further results
Cn1cc(C(=O)NOCCO)c(Nc2ccc(Br)cc2F)c(Cl)c1=O	26 nM	175 nM	–
COc1ncc(C(=O)NOCCO)c(Nc2ccc(Br)cc2F)c1Cl	>10000 nM	>5000 nM	–
Cn1cc(C(=O)NOCCO)c(Nc2ccc(Br)cc2F)cc1=O	73 nM	460 nM	–
O=C(NOCCO)c1cnc(Cl)c(Cl)c1Nc1ccc(Br)cc1F	>10000 nM	>5000 nM	–
Cn1cc(C(=O)NO)c(Nc2ccc(Br)cc2F)c(F)c1=O	18 nM	860 nM	–
Cc1c(Nc2ccc(Br)cc2F)c(C(=O)NOCC2CC2)cn(C)c1=O	7.5 nM	46 nM	–
CNC(=O)c1cn(C)c(=O)c(F)c1Nc1ccc(Br)cc1F	68 nM	405 nM	–
Cn1cc(C(N)=O)c(Nc2ccc(Br)cc2F)c(F)c1=O	7.1 nM	48 nM	CLhep predicted [3]: 9 mL/min/kg; solubility [4]: 26 µg/mL (≈ 72.6 µM); clearance [5]: 5.7 mL/min/kg; Vd [6]: 0.8 L/kg; AUC (Rattus norvegicus [7]): 2500 ng·h/mL; AUC (Rattus norvegicus [8]): 23000 ng·h/mL; half-life [9]: 1.8 h; half-life [10]: 11 h; bioavailability [11]: 100%; inhibition in vivo at 10 mg/kg (HT-29 [12]): > 80%; inhibition in vivo at 10 mg/kg (HT-29 [13]): 50%
